Reference: ChEMBL document CHEMBL1124572, “Synthesis and biological activity of novel carbacyclins having bicyclic substituents on the omega-chain” (J Med Chem, 1989)
In brackets after ≈: the same amount, converted by molar mass. Activity calls are given as the source filed them. The rule behind the calls is not given here.

How the values were obtained:
[1] = species on record: Rattus norvegicus; assay: Antiaggregatory activity is expressed as dose that inhibit rat platelet aggregation induced by collagen by 50% of that of the control; type: functional
Procedure, shortened: (§1)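 Male Wistar rats (250–350 g) under ether anesthesia were bled from the abdominal aorta into 0.1 volume 3.13% sodium citrate. Aggregation was induced by collagen (final 5 μg/mL) and read in an aggregometer at 37 °C with stirring. The IC50 is the concentration inhibiting aggregation by 50% versus control, derived by linear regression from three dose groups of five or six animals (mean ± SEM).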

[2] = tested on: Rattus norvegicus; assay: Dose that reduces mean blood pressure by 15 mmHg (peak effect) in rat administered intravenously; type: functional
Procedure, shortened: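 Male Wistar rats (200–300 g) were anesthetized with urethane. Compound was given iv via the femoral vein, and blood pressure was recorded by transducer through a femoral artery catheter. MBP15 is the dose lowering mean blood pressure by 15 mmHg at peak effect, derived by linear regression from three dose groups of five or six animals (mean ± SEM).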

[3] = tested on: Rattus norvegicus; assay: Inhibition of ethanol induced gastric lesions in the rat following p.o. administration; No effect.; type: functional, organism-based; conditions: Stomach
Procedure, shortened: (§2)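 Male Sprague-Dawley rats (200–300 g) were fasted 24 h and dosed orally at 2 mL/kg, 30 min before 1 mL of 100% ethanol per rat. Animals were killed 1 h later, and stomachs were formalin-fixed, opened along the greater curvature and examined for lesions. ED50 is the dose giving 50% lesion inhibition versus control, derived by linear regression from three dose groups of eight rats each.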

[4] = tested on: Rattus norvegicus; assay: Inhibition of ethanol induced gastric lesions in the rat following p.o. administration.; type: functional; conditions: Stomach, po; procedure, shortened: as §2
[5] = species on record: Rattus norvegicus; assay: Relative potency for hypotension in rats; type: functional
[6] = species on record: Rattus norvegicus; assay: Relative potency for antiaggregation in rats; type: functional
Procedure, shortened: (§3)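 Antiaggregation relative potency was calculated against PGI2 from the IC50 for collagen-induced (5 μg/mL) aggregation of citrated rat blood, measured at 37 °C.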

[7] = species on record: Rattus norvegicus; assay: Relative potency for organ protection in rats; type: functional
Procedure, shortened: (§4)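 Relative potencies were calculated against PGE2 from the rat oral ED50 for ethanol-induced gastric lesions and the iv MBP15 hypotension dose. The ratio is organ-protective relative potency divided by hypotensive relative potency, with PGE2 set to 1.0.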

[8] = Ratio of relative potencies of organ protection/ hypotension to that of PGE-2 in rats; type: functional; procedure, shortened: as §4
[9] = Ratio of relative potencies of antiaggregation/ hypotension to that of PGI-2 Na in rats
[10] = species on record: Rattus norvegicus; assay: Relative potency for antiaggregation; type: functional; procedure, shortened: as §3
[11] = species on record: Rattus norvegicus; assay: Relative potency for organ protection; type: functional; procedure, shortened: as §4
[12] = species on record: Rattus norvegicus; assay: Relative potency for hypotension; type: functional
[13] = species on record: Rattus norvegicus; assay: Antiaggregatory activity is expressed as dose that inhibit rat platelet aggregation induced by collagen by 50% of that of the control; No effect; type: functional; procedure, shortened: as §1
[14] = tested on: Rattus norvegicus; assay: Organ-protective activity is expressed as dose that inhibits 50 percent of ethanol-induced gastric lesions of control orally in rat; No effect; type: functional, organism-based; conditions: Stomach; procedure, shortened: as §2

SMILES	IC50 [1]	Dose lowering mean blood pressure by 15 mmHg [2]	ED50 [4]	further results
CC(C)c1cccc2c(CC[C@H](O)/C=C/[C@@H]3C4C/C(=C/CCCC(=O)O)CC4C[C@H]3O)ccc-2c1 (some centres not stated)	> 1 µg/mL	>0.1 mg/kg	–	ED50 [3]: No effect
O=C(O)CCC/C=C1\CC2C[C@@H](O)[C@H](/C=C/[C@@H](O)CC3COc4ccccc4O3)C2C1 (some centres not stated)	0.324 µg/mL (≈ 0.755 µM)	0.044 mg/kg	> 0.3 mg/kg	–
O=C(O)CCC/C=C1\CC2C[C@@H](O)[C@H](/C=C/[C@@H](O)c3ccc4c(c3)OCO4)C2C1 (some centres not stated)	> 1 µg/mL	>0.1 mg/kg	–	ED50 [3]: No effect
O=C(O)CCC/C=C1\CC2C[C@@H](O)[C@H](/C=C/[C@@H](O)c3ccc4c(c3)CCC4)C2C1 (some centres not stated)	> 1 µg/mL	>0.1 mg/kg	–	ED50 [3]: No effect
O=C(O)CCC/C=C1\CC2C[C@@H](O)[C@H](/C=C/[C@@H](O)C3COC4CCCCC4O3)C2C1 (some centres not stated)	> 1 µg/mL	0.0135 mg/kg	0.256 mg/kg	–
O=C(O)COC/C=C1\CC2C[C@@H](O)[C@H](/C=C/[C@@H](O)C3COc4ccccc4O3)C2C1 (some centres not stated)	0.582 µg/mL (≈ 1.4 µM)	0.0025 mg/kg	0.113 mg/kg	–
COc1ccc2c(c1)OCC([C@H](O)/C=C/[C@@H]1C3C/C(=C/COCC(=O)O)CC3C[C@H]1O)O2 (some centres not stated)	> 1 µg/mL	0.0062 mg/kg	–	ED50 [3]: No effect
O=C(O)COCCC1=C[C@H]2C[C@@H](O)[C@H](/C=C/[C@@H](O)C3COc4ccccc4O3)C2C1 (some centres not stated)	0.0531 µg/mL (≈ 0.128 µM)	0.0017 mg/kg	0.0085 mg/kg	–
CC1([C@H](O)/C=C/[C@@H]2C3C/C(=C/CCCC(=O)O)CC3C[C@H]2O)COc2ccccc2O1 (some centres not stated)	0.221 µg/mL (≈ 0.516 µM)	0.0036 mg/kg	0.0142 mg/kg	–
CCCCC[C@H](O)/C=C/[C@H]1[C@H](O)CC(=O)[C@@H]1C/C=C\CCCC(=O)O [DINOPROSTONE]	–	0.0012 mg/kg	0.0341 mg/kg	Relative potency [11]: 1; Relative potency [12]: 1; IC50 [13]: Not Active
O=C(O)CCC/C=C1\CC2C[C@@H](O)[C@H](/C=C/[C@@H](O)c3ccc4c(c3)OCCO4)C2C1 (some centres not stated)	> 1 µg/mL	>0.1 mg/kg	> 0.3 mg/kg	–
COc1ccc2c(c1)OCC([C@H](O)/C=C/[C@@H]1C3C/C(=C/CCCC(=O)O)CC3C[C@H]1O)O2 (some centres not stated)	0.355 µg/mL (≈ 0.799 µM)	0.0035 mg/kg	0.0021 mg/kg	Relative potency [7]: 16.2; Ratio [8]: 47.6; Relative potency [5]: 0.3
CC1([C@H](O)/C=C/[C@@H]2C3CC(CCOCC(=O)O)=C[C@H]3C[C@H]2O)Cc2ccccc2C1 (some centres not stated)	0.0692 µg/mL (≈ 0.168 µM)	0.002 mg/kg	0.006 mg/kg	–
CC1([C@H](O)/C=C/[C@@H]2C3C/C(=C/COCC(=O)O)CC3C[C@H]2O)Cc2ccccc2C1 (some centres not stated)	0.118 µg/mL (≈ 0.286 µM)	0.0076 mg/kg	0.0397 mg/kg	–
CCCCC[C@H](O)/C=C/[C@@H]1[C@H]2C/C(=C/CCCC(=O)[O-])O[C@H]2C[C@H]1O.[Na+] [EPOPROSTENOL SODIUM]	0.0034 µg/mL	0.0003 mg/kg	–	ED50 [14]: inactive; Relative potency [12]: 1; Relative potency [10]: 1
Cc1ccc2c(c1)OCC([C@H](O)/C=C/[C@@H]1C3C/C(=C/CCCC(=O)O)CC3C[C@H]1O)O2 (some centres not stated)	0.647 µg/mL (≈ 1.51 µM)	0.013 mg/kg	0.11 mg/kg	–

Further lines, with some results ahead:

IC50 [1]	SMILES	Dose lowering mean blood pressure by 15 mmHg [2]	ED50 [4]	further results
> 1 µg/mL	O=C(O)CCC/C=C1\CC2C[C@@H](O)[C@H](/C=C/[C@@H](O)C3CCc4ccccc43)C2C1 (some centres not stated)	>0.1 mg/kg	–	ED50 [3]: No effect
0.0302 µg/mL (≈ 0.0736 µM)	CC1([C@H](O)/C=C/[C@@H]2C3C/C(=C/CCCC(=O)O)CC3C[C@H]2O)Cc2ccccc2C1 (some centres not stated)	0.0053 mg/kg	0.0452 mg/kg	–
0.0153 µg/mL (≈ 0.0384 µM)	O=C(O)COC/C=C1\CC2C[C@@H](O)[C@H](/C=C/[C@@H](O)C3Cc4ccccc4C3)C2C1 (some centres not stated)	0.0038 mg/kg	0.0675 mg/kg	Relative potency [5]: 0.08; Relative potency [6]: 0.23
> 1 µg/mL	OCCCC/C=C1\CC2C[C@@H](O)[C@H](/C=C/[C@@H](O)C3Cc4ccccc4C3)C2C1 (some centres not stated)	>0.1 mg/kg	0.0536 mg/kg	–
0.15 µg/mL (≈ 0.34 µM)	O=C(O)CCC/C=C1\CC2C[C@@H](O)[C@H](/C=C/[C@@H](O)C3Cc4ccc([N+](=O)[O-])cc4C3)C2C1 (some centres not stated)	0.0085 mg/kg	0.14 mg/kg	–
0.407 µg/mL (≈ 0.945 µM)	O=C(O)CCC/C=C1\CC2C[C@@H](O)[C@H](/C=C/[C@@H](O)C3Cc4ccc(Cl)cc4C3)C2C1 (some centres not stated)	>0.1 mg/kg	> 0.3 mg/kg	–
0.0082 µg/mL (≈ 0.0208 µM)	O=C(O)CCC/C=C1\CC2C[C@@H](O)[C@H](C#C[C@@H](O)C3Cc4ccccc4C3)C2C1 (some centres not stated)	0.0013 mg/kg	0.0017 mg/kg	Relative potency [7]: 20.1; Ratio [8]: 21.8; Ratio [9]: 1.8; Relative potency [5]: 0.9; Relative potency [10]: 0.42
0.0705 µg/mL (≈ 0.165 µM)	COc1ccc2c(c1)CC([C@H](O)/C=C/[C@@H]1C3C/C(=C/CCCC(=O)O)CC3C[C@H]1O)C2 (some centres not stated)	0.006 mg/kg	0.0143 mg/kg	–
0.0204 µg/mL (≈ 0.0514 µM)	O=C(O)CCC/C=C1\CC2C[C@@H](O)[C@H](/C=C/[C@@H](O)C3Cc4ccccc4C3)C2C1 (some centres not stated)	0.0043 mg/kg	0.0562 mg/kg	Ratio [9]: 2.4; Relative potency [5]: 0.07; Relative potency [6]: 0.17
0.0567 µg/mL (≈ 0.142 µM)	O=C(O)COCCC1=C[C@H]2C[C@@H](O)[C@H](/C=C/[C@@H](O)C3Cc4ccccc4C3)C2C1 (some centres not stated)	0.0022 mg/kg	0.0274 mg/kg	–
0.0537 µg/mL (≈ 0.136 µM)	NC(=O)CCC/C=C1\CC2C[C@@H](O)[C@H](/C=C/[C@@H](O)C3Cc4ccccc4C3)C2C1 (some centres not stated)	0.0977 mg/kg	0.113 mg/kg	–
0.0764 µg/mL (≈ 0.192 µM)	O=C(O)CCC/C=C1\CC2C[C@@H](O)[C@H](CC[C@@H](O)C3Cc4ccccc4C3)C2C1 (some centres not stated)	0.035 mg/kg	–	ED50 [3]: No effect
0.324 µg/mL (≈ 0.781 µM)	O=C(O)CCC/C=C1\CC2C[C@@H](O)[C@H](/C=C/[C@@H](O)C3COc4ccccc4O3)C2C1 (some centres not stated)	0.002 mg/kg	0.0045 mg/kg	Relative potency [7]: 7.6; Ratio [8]: 12.7; Relative potency [5]: 0.6
